In ChEMBL document CHEMBL1949601, “γ-Carbolines: a novel class of cannabinoid agonists with high aqueous solubility and restricted CNS penetration” (Bioorg Med Chem Lett, 2012):
Converted amounts (≈) assume the structure as drawn.

Experiments:
Cannabinoid receptor 1 [1] = target: T1, Cannabinoid receptor 1 (Homo sapiens, UniProt P21554); assay: Displacement of [3H]-CP55,940 from human CB1 receptor expressed in HEK293 cells; format: cell-based
[2] = target: Voltage-gated inwardly rectifying potassium channel KCNH2 (Homo sapiens, UniProt Q12809); assay: Inhibition of human Erg by voltage ion flux electrophysiological assay
Voltage-gated inwardly rectifying potassium channel KCNH2, sequence (Q12809 whole entry): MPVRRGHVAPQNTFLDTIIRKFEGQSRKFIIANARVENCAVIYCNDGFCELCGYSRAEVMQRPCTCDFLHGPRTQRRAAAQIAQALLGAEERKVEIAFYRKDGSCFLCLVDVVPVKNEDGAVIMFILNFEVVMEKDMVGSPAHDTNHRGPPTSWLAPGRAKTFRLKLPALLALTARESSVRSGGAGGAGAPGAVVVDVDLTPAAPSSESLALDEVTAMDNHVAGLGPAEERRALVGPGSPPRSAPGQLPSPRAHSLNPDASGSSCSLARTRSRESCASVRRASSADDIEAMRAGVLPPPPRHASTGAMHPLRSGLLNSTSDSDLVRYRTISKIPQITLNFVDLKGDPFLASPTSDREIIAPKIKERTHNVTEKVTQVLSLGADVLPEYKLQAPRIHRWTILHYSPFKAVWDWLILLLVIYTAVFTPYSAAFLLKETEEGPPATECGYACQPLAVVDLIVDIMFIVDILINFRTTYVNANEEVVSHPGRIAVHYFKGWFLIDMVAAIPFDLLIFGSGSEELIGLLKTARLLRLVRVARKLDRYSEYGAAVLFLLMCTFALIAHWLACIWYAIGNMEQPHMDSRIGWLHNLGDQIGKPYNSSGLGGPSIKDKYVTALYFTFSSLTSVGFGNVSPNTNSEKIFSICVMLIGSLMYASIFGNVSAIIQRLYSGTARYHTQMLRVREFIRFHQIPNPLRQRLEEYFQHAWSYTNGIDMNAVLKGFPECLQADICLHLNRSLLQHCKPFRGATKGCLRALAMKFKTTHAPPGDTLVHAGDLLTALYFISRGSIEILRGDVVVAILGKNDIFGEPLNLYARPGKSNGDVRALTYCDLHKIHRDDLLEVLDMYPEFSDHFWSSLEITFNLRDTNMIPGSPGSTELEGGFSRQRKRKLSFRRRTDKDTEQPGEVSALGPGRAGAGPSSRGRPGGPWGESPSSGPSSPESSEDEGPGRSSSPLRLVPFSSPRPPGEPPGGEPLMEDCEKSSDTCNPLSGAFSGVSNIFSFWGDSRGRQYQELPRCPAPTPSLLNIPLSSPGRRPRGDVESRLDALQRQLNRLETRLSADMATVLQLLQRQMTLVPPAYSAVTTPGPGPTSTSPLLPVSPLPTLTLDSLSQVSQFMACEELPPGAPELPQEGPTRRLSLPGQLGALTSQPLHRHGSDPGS

Cannabinoid receptor 1 [3] = target: T1, Cannabinoid receptor 1; assay: Agonist activity at human CB1 receptor expressed in HEK293 EBNA cells by [35S]GTPgamma binding assay; format: functional, cell-based
[4] = Metabolic stability in human liver microsomes; format: ADME, Microsome; conditions: read-out: Stability
[5] = Aqueous solubility of the compound at pH 7.4; format: physicochemical
Cannabinoid receptor 2 = Cannabinoid receptor 2 (Homo sapiens, UniProt P34972); assay: Binding affinity to human CB2 receptor
Cannabinoid receptor 2, sequence (P34972 whole entry): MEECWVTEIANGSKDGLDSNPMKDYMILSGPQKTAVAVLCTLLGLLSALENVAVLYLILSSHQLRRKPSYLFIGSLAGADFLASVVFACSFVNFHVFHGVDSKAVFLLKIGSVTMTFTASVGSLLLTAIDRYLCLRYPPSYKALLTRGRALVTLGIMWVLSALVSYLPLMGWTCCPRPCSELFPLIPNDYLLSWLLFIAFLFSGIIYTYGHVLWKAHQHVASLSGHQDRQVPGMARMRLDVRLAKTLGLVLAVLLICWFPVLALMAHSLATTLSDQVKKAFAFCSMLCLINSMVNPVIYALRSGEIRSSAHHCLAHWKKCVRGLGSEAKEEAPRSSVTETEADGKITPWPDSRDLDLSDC

[6] = Apparent permeability across human Caco2 cells; format: ADME, cell-based; conditions: Caco-2
[7] = Ratio of drug uptake in brain to plasma of Sprague-Dawley rat at 1 mg/kg, sc; format: ADME, organism-based; set-up: dose 1 mg/kg, route subcutaneous; conditions: read-out: BPR
[8] = Metabolic stability in rat liver microsomes; format: ADME, Microsome; conditions: read-out: Stability
[9] = Dissociation constant, pKa of the compound; format: physicochemical
[10] = target: Cannabinoid receptor 1 (Rattus norvegicus) (UniProt P20272); assay: Agonist activity at CB1 receptor in rat brain tissue relative to control; format: functional, tissue-based
Cannabinoid receptor 1 (Rattus norvegicus), sequence (P20272 whole entry): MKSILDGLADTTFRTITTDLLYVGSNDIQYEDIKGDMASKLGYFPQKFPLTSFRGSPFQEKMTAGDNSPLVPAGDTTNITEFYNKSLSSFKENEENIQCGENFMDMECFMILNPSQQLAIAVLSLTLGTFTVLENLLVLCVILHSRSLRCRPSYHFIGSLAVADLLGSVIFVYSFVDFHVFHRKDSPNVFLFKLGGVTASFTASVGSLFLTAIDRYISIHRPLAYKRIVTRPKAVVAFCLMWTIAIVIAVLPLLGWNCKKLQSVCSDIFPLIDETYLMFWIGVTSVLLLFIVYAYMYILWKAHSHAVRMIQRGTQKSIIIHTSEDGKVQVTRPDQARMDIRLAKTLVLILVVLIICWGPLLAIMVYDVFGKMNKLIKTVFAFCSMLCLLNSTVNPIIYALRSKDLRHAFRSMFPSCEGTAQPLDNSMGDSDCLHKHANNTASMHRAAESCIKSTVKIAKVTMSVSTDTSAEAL

Cannabinoid receptor 1 [11] = target: Cannabinoid receptor 1 (Rattus norvegicus, UniProt P20272); assay: Agonist activity at CB1 receptor in rat brain tissue; format: functional, tissue-based
Cannabinoid receptor 1 (Rattus norvegicus, UniProt P20272), sequence (P20272 whole entry): as above

Cannabinoid receptor 1 [12] = target: T1, Cannabinoid receptor 1; assay: Partial agonist activity at human CB1 receptor expressed in HEK293 EBNA cells by [35S]GTPgamma binding assay; format: functional, cell-based
Outline: (§1)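 Membranes from HEK293 EBNA cells stably transfected with cloned human CB1; agonism read out as [35S]GTPγS binding, EC50 determined; Emax expressed relative to Win55,212-2 as reference agonist. Mean of at least 2 independent measurements.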

Cannabinoid receptor 1 [13] = target: T1, Cannabinoid receptor 1; assay: Partial agonist activity at human CB1 receptor expressed in HEK293 EBNA cells by [35S]GTPgamma binding assay relative to Win55,212-2; format: functional, cell-based; outline: as §1

T1 sequence (P21554 whole entry): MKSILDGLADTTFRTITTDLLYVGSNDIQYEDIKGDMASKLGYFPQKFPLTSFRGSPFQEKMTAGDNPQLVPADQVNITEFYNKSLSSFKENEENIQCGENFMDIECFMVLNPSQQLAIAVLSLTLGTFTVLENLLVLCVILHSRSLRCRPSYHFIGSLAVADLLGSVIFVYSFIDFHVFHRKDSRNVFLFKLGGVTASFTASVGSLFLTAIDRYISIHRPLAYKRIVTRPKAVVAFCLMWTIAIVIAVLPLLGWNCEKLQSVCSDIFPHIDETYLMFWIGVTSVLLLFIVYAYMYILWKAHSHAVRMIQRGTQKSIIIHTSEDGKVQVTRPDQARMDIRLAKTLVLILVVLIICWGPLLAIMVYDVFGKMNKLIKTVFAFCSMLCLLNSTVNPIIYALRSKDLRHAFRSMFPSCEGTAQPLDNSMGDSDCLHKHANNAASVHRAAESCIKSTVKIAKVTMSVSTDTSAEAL

| Structure (SMILES) | Ki (Cannabinoid receptor 1 [1]) | EC50 (Cannabinoid receptor 1 [3]) | also measured |
| --- | --- | --- | --- |
| Cn1c2c(c3cc(C(=O)N4CCCCC4)ccc31)CN(C1CCOCC1)CC2 | 0.226 µM |  | IC50 [2]: 18 µM |
| C=CCn1c2c(c3cc(C(=O)N4CCC(C)CC4)ccc31)CN(C1CCCCC1)CC2 | 0.056 µM | 0.06 µM | microsomal CLint [4]: 135 µL/min/mg |
| CC1CCN(C(=O)c2ccc3c(c2)c2c(n3S(=O)(=O)C(C)C)CCN(C3CCOCC3)C2)CC1 | 0.17 µM | 0.15 µM |  |
| CCOc1ccc(Cc2nc3cc(N(C)S(=O)(=O)c4cccs4)ccc3n2CC2CCCCC2)nc1 | 0.003 µM | 0.006 µM | solubility [5]: < 0.01 mg/mL; Ki (Cannabinoid receptor 2): 0.00056 µM; Papp [6]: 6 nm/s; microsomal CLint [4]: > 300 µL/min/mg; Kp [7]: 0.07; microsomal CLint [8]: > 300 µL/min/mg |
| CCCCCCC(C)(C)c1cc(O)c2c(c1)OC(C)(C)[C@@H]1CC=C(C(=O)O)C[C@@H]21 [LENABASUM] |  |  | Kp [7]: 0.3 |
| CCCS(=O)(=O)n1c2c(c3cc(C(=O)N4CCC(C)CC4)ccc31)CN(C1CCOC1)CC2 (stereo not given) | 0.32 µM |  | pKa [9]: 5.8 |
| CCS(=O)(=O)n1c2c(c3cc(C(=O)N4CCC(C)CC4)ccc31)CN(C1CCOC1)CC2 (stereo not given) | 0.197 µM |  | IC50 [2]: 25 µM; pKa [9]: 5.9 |
| C=CCn1c2c(c3cc(C(=O)N4CCC(C)CC4)ccc31)CN(CC1CC1)CC2 | 0.143 µM | 0.768 µM | solubility [5]: 3.3 mg/mL (≈ 8430 µM); Emax [10]: 47%; Ki (Cannabinoid receptor 2): 0.014 µM; Papp [6]: 30 nm/s; microsomal CLint [4]: 66 µL/min/mg; Kp [7]: 0.74; microsomal CLint [8]: > 300 µL/min/mg; EC50 (Cannabinoid receptor 1 [11]): 1.44 µM |
| CCCn1c2c(c3cc(C(=O)N4CCC(C)CC4)ccc31)CN(C1CCOCC1)CC2 | 0.058 µM | 0.103 µM |  |
| CC1CCN(C(=O)c2ccc3c(c2)c2c(n3S(=O)(=O)n3ccnc3)CCN(C3CCOCC3)C2)CC1 | 0.592 µM |  |  |
| CCCS(=O)(=O)n1c2c(c3cc(C(=O)N4CCC(C)CC4)ccc31)CN(C1CCOCC1)CC2 | 0.115 µM | 0.129 µM | IC50 [2]: 2 µM; pKa [9]: 7.3 |
| CC1CCN(C(=O)c2ccc3c(c2)c2c(n3C)CCN(C3CCCC3)C2)CC1 | 0.032 µM | 0.077 µM |  |
| CCNS(=O)(=O)n1c2c(c3cc(C(=O)N4CCC(C)CC4)ccc31)CN(C1CCOCC1)CC2 | 0.424 µM |  |  |
| C=CCn1c2c(c3cc(C(=O)N4CCC(C)CC4)ccc31)CN(Cc1cccnc1)CC2 |  | > 14 µM | microsomal CLint [4]: > 300 µL/min/mg |
| CC1CCN(C(=O)c2ccc3[nH]c4c(c3c2)CN(C2CCCC2)CC4)CC1 | 0.264 µM | 4.25 µM |  |
| CC1CCN(C(=O)c2ccc3c(c2)c2c(n3C)CCN(C3CCOCC3)C2)CC1 | 0.076 µM |  | IC50 [2]: 2.6 µM |
| C=CCn1c2c(c3cc(C(=O)N4CCC(C)CC4)ccc31)CN(CC1CCCC1)CC2 |  | 0.115 µM | microsomal CLint [4]: > 300 µL/min/mg |
| CCOc1ccc(Cn2c3c(c4cc(C(=O)N5CCC(C)CC5)ccc42)CN(C2CCOCC2)CC3)cc1 | 0.051 µM | 0.053 µM |  |
| C=CCn1c2c(c3cc(C(=O)N4CCC(C)CC4)ccc31)CN(C1CCSC1)CC2 (stereo not given) |  | 0.005 µM | microsomal CLint [4]: > 300 µL/min/mg |

| Structure (SMILES) | Ki (Cannabinoid receptor 1 [1]) | EC50 (Cannabinoid receptor 1 [3]) | also measured |
| --- | --- | --- | --- |
| CCCn1c2c(c3cc(C(=O)N4CCC(C)CC4)ccc31)CN(C1CCCC1)CC2 | 0.015 µM | 0.045 µM |  |
| CCCS(=O)(=O)n1c2c(c3cc(C(=O)N4CCC(C)CC4)ccc31)CN(C1CCCC1)CC2 | 0.022 µM | 0.022 µM |  |
| C=CCn1c2c(c3cc(C(=O)N4CCC(C)CC4)ccc31)CN(Cc1ccccc1)CC2 |  | 0.103 µM | microsomal CLint [4]: > 300 µL/min/mg |
| CC1CCN(C(=O)c2ccc3c(c2)c2c(n3S(C)(=O)=O)CCN(C3CCCC3)C2)CC1 | 0.036 µM | 0.05 µM |  |
| CC1CCN(C(=O)c2ccc3c(c2)c2c(n3S(C)(=O)=O)CCN(C3CCOCC3)C2)CC1 | 0.239 µM | 0.473 µM |  |
| CC1CCN(C(=O)c2ccc3c(c2)c2c(n3S(=O)(=O)c3ccccc3)CCN(C3CCOCC3)C2)CC1 | 0.031 µM | 0.059 µM |  |
| CCCC(=O)n1c2c(c3cc(C(=O)N4CCC(C)CC4)ccc31)CN(C1CCOCC1)CC2 | 0.102 µM |  | EC50 (Cannabinoid receptor 1 [12]): 0.117 µM; Emax (Cannabinoid receptor 1 [13]): 17% |
| C=CCn1c2c(c3cc(C(=O)N4CCC(C)CC4)ccc31)CN(Cc1ccncc1)CC2 |  | 1.36 µM | microsomal CLint [4]: > 300 µL/min/mg |
| C=CCn1c2c(c3cc(C(=O)N4CCC(C)CC4)ccc31)CN(C1CCOCC1)CC2 |  | 0.06 µM | microsomal CLint [4]: 42 µL/min/mg |
| CCn1c2c(c3cc(C(=O)N4CCC(C)CC4)ccc31)CN(C1CCCC1)CC2 | 0.034 µM | 0.063 µM |  |
| CCS(=O)(=O)n1c2c(c3cc(C(=O)N4CCC(C)CC4)ccc31)CN(C1CCCC1)CC2 | 0.017 µM | 0.011 µM |  |
| CCCCCOc1ccc(C(=O)c2cccc3ccccc23)c2ccccc12 |  |  | solubility [5]: < 0.01 mg/mL; Ki (Cannabinoid receptor 2): 0.019 µM; Kp [7]: 0.04 |
| C=CCn1c2c(c3cc(C(=O)N4CCC(C)CC4)ccc31)CN(Cc1ccccn1)CC2 |  | 5.42 µM |  |
| C=CCn1c2c(c3cc(C(=O)N4CCC(C)CC4)ccc31)CN(C1CCCC1)CC2 | 0.009 µM | 0.033 µM | microsomal CLint [4]: 93 µL/min/mg |
| CCCCCc1cc(O)c2c(c1)OC(C)(C)[C@@H]1CCC(C)=C[C@@H]21 [DRONABINOL] |  |  | solubility [5]: < 0.01 mg/mL; Kp [7]: 1 |
| CC1CCN(C(=O)c2ccc3c(c2)c2c(n3C(=O)N(C)C)CCN(C3CCOCC3)C2)CC1 | 2.38 µM |  |  |
| CC1CCN(C(=O)c2ccc3c(c2)c2c(n3S(=O)(=O)N(C)C)CCN(C3CCOCC3)C2)CC1 | 0.11 µM | 0.071 µM |  |
| CC1CCN(C(=O)c2ccc3c(c2)c2c(n3S(=O)(=O)N(C)C)CCN(C3CCCC3)C2)CC1 | 0.022 µM | 0.026 µM |  |
